From PubChem
TRPC4 act – TRPC4 (mouse) channel activation; HEK293 TRPC4beta/mu-opioid, Fluo4 calcium fluorescence; hits give high values; AID 2237; B-score at 10 µM; hit rate 0.49% among 310,000;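 active = B-score above 5 SD of library B-scores, and initial fluorescence ratio not above library mean plus 5 SD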;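 note: positive B-score marks a calcium rise read as TRPC4 activation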
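system = HEK293 cells stably co-expressing mouse TRPC4beta and mu-opioid receptor | schedule = Fluo4 dye loading 45 min at room temperature, 110 s recording | measure = B-scored integrated calcium fluorescence ratio | signal = Fluo4 calcium-sensitive dye fluorescence, kinetic, 1 Hz baseline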
TRPC4 inh – TRPC4 (mouse) channel inhibition; B-score at 10 µM; hit rate 0.39% among 300,000; Q9QUQ5; HEK293 TRPC4beta/mu-opioid, DAMGO-evoked Fluo4 calcium flux; hits give low values;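 active = B-score over 3 SD under the library average, no early fluorescence shift, positive overall ratio signal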
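System: stable TRPC4beta/mu-opioid receptor HEK293 cells; Dosing: single-point compound dosing; Measured by: Fluo4 Ca2+ flux fluorescence; Read-out basis: per-well B score of integrated baseline-normalized Fluo4 ratio.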
TRPC4 potent – TRPC4 (mouse) allosteric potentiation. hit rate 0.42% among 310,000. B-score at 10 µM. HEK293 TRPC4beta/mu-opioid, DAMGO EC20, Fluo-4 Ca2+ flux; hits give high values. Q9QUQ5;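 active = B-score of calcium response area above 5 SD of library B-scores, with initial fluorescence ratio within 5 SD of library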
Pemphigus Ab inh – blocks pemphigus antibody binding to human desmoglein-3 | DSG3-coupled beads, scFv-anti-DSG3-GFP binding, flow cytometry; hits give low values | binding (percent of control), % at 10 µM | hit rate 0.48% among 310,000 | AID 588358 | P32926;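 active = binding more than 3 SD below its plate's average and above zero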;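 note: hits lower antibody fragment binding to DSG3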
Target sequence (P32926 whole entry, looked up, the tested form may be a part): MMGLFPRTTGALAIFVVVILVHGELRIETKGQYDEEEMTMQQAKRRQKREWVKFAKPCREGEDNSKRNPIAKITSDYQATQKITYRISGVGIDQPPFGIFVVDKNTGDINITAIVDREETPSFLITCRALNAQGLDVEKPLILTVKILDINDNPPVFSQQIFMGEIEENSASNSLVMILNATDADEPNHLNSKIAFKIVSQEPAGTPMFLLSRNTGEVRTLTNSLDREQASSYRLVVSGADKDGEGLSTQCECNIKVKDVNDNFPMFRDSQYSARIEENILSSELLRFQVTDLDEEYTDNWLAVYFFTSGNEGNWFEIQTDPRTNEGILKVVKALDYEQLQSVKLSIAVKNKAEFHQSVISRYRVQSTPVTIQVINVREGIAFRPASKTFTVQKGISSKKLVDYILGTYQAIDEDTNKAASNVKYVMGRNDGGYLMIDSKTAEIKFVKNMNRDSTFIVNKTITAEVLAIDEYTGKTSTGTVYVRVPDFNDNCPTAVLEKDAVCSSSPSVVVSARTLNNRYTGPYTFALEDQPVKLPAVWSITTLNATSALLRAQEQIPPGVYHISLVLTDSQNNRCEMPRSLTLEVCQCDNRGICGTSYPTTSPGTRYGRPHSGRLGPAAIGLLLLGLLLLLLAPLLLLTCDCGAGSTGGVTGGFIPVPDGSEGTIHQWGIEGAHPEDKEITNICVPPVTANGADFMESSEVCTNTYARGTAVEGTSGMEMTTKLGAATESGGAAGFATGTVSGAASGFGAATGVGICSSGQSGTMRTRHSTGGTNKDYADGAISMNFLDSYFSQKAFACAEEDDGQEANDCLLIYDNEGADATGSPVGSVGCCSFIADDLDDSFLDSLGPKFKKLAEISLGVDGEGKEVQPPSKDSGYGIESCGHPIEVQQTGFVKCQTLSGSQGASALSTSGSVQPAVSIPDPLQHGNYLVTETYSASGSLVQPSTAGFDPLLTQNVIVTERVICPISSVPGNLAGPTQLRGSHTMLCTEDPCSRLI
TRPC6 inh – inhibitors of mouse TRPC6 channel; Q61143; HEK293-TRPC6, membrane potential dye, ACh-evoked depolarization; hits give low values; AID 2553; B-score at 10 µM; hit rate 1.1% among 310,000;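 active = B-score under library mean minus 3 SD, initial fluorescence not abnormally high, positive integrated signal ratio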;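 note: B-score derived from integrated fluorescence ratio over the kinetic read; more negative B-score means stronger inhibition of depolarization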
TRPC6 act – activators of mouse TRPC6 channel. HEK293-TRPC6 membrane potential dye fluorescence; hits give high values. B-score at 10 µM. hit rate 0.13% among 310,000;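 active = B-score of the integrated fluorescence ratio above library mean plus 3 SD, and starting fluorescence ratio within library mean plus 5 SD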;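 note: higher score means more depolarization so channel activation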
TRPC4 sel inh 2 – second check of whether TRPC6 inhibitors also affect mouse TRPC4. shares compounds with TRPC6 inh. HEK293 TRPC4/MOR, membrane potential dye fluorescence; channel activated by saturating DAMGO dose. inhibition, % at 10 µM. hit rate 42% among 920;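 active = compounds whose fluorescence signal differed from control wells by over 3 SD, either direction, in both duplicate plates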
TRPC4 spec – selectivity of TRPC6 inhibitors: effect on mouse TRPC4. activity change, negative = inhibition, % at 10 µM. hit rate 61% among 920. HEK293 TRPC4/mu-opioid, membrane potential fluorescence. shares compounds with TRPC6 inh. AID 2777;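 active = rise or fall in signal beyond 3 SD of buffer-only wells in both replicate plates, either sign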;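 note: integrated kinetic ratio of fluorescence range over baseline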
HEK293 MPD ctr 2-1 – second check of TRPC6 inhibitor effects in parental HEK293 cells. shares compounds with TRPC6 inh. parental HEK293 membrane potential dye fluorescence; maximal acetylcholine challenge after compound addition. signal change vs control, % at 10 µM. hit rate 31% among 920. AID 2779;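 active = membrane potential signal moving either way by over 3 SD of the maximum-effect control, in both duplicate plates, meaning non-specific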
HEK293 MPD ctr-1 – parental HEK293 nonspecific activity of TRPC6 inhibitors; hit rate 60% among 920; membrane potential signal change, % at 10 µM; shares compounds with TRPC6 inh; parental HEK293 membrane potential dye fluorescence;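 active = membrane potential signal shifting up or down by more than 3 SD of buffer-only wells, on both duplicate plates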
HEK293 MPD ctr-2 – counter-screen for TRPC6 modulators: effect in parental HEK293 cells; membrane potential signal change, % at 10 µM; shares compounds with TRPC6 inh; hit rate 51% among 2,400; membrane potential dye fluorescence;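 active = membrane potential signal moves up or down beyond 5 SD from buffer-only wells, on both duplicate plates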
HEK293 MPD ctr 2-2 – second counter-screen for TRPC6 modulators: effect in parental HEK293 cells; hit rate 14% among 2,400; AID 488926; shares compounds with TRPC6 inh; inhibition, % at 10 µM; membrane potential dye fluorescence; after compound, maximal acetylcholine stimulation;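 active = membrane potential signal drops by more than 5 SD from the mean control signal, in both duplicate plates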
TRPC4/MOR mod – mouse TRPC4 off-target activity of TRPC6 modulators. shares compounds with TRPC6 inh. HEK293 TRPC4/mu-opioid, membrane potential fluorescence. percent change from control (negative = decrease, positive = increase), % at 10 µM. hit rate 69% among 2,400;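 active = membrane potential signal moved up or down beyond 5 SD of buffer control wells, in both duplicate plates, actives on both sides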
TRPC4 ctr inh 2 – second check of whether TRPC6 modulators also affect mouse TRPC4; HEK293 TRPC4/mu-opioid, membrane potential dye fluorescence; stimulated with maximal-effect DAMGO; AID 488928; shares compounds with TRPC6 inh; hit rate 55% among 2,400; inhibition, % at 10 µM;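 active = drop in membrane potential signal beyond 5 SD of the control wells in both duplicate plates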;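 note: TRPC4 counter screen for TRPC6 hits run under conditions tuned for TRPC6 not TRPC4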
TRPC6 block conf – confirmation of mouse TRPC6 inhibitors; shares compounds with TRPC6 inh; HEK293-TRPC6, membrane potential dye, ACh-evoked depolarization; inhibition, % at 10 µM; hit rate 43% among 3,300; AID 488960;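 active = fluorescence ratio falls more than 5 SD below the full-stimulation control mean, in both duplicate runs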;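 note: integrated fluorescence ratio of peak minus minimum over baseline after agonist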
TRPC6 act confirm – confirmation of mouse TRPC6 activators; AID 488961; shares compounds with TRPC6 inh; HEK293-TRPC6 membrane potential dye fluorescence, FDSS; hit rate 11% among 2,800; activation, % at 10 µM;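 active = ratio signal rise beyond 5 SD above unstimulated control wells' mean, seen in both duplicate runs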
Numbers stand for hits; - = inactive; . = no result given. In the library only some 2.5% were active in any assay of this set; here they are far more common.

SMILES	TRPC4 act	TRPC4 inh	TRPC4 potent	Pemphigus Ab inh	TRPC6 inh	TRPC6 act	HEK293 MPD ctr-2	HEK293 MPD ctr 2-2	TRPC4/MOR mod	TRPC4 ctr inh 2	TRPC6 block conf	TRPC6 act confirm	others
O=C1NCCCC1C(=O)N/N=C/c1cccc(Cl)c1 (configuration not stated)	-	-	-	.	-	-	.	.	.	.	.	.
C/C(=N\OC(=O)c1c(-c2ccccc2Cl)noc1C)c1nccs1	-	-	-	-	-	-	.	.	.	.	.	.
CNC1=C(N(C(C)=O)c2ccc(Br)cc2)C(=O)c2ccccc2C1=O	-	-	-	.	-	-	.	.	.	.	.	.
Clc1ccc(Cl)c(OCCCCN2CCNCC2)c1	-	-	24	-	-8.7	-	.	.	.	.	-	-	TRPC4 sel inh 2=57%;TRPC4 spec=-0.3%;HEK293 MPD ctr 2-1=-;HEK293 MPD ctr-1=3.5%
O=C(CN1C(=O)C2C3CCC(C3)C2C1=O)OCC(=O)c1ccccc1 (configuration not stated)	-	-	-	-	-	-	.	.	.	.	.	.
CCS(=O)(=O)N1CCN(c2ccc([N+](=O)[O-])c(NC(C)c3ccccc3)c2)CC1 (configuration not stated)	-	-	-	.	-	-	.	.	.	.	.	.
CC1CN(C(=O)CSc2nnc(-c3ccc(Cl)cc3)n2C)CC(C)O1 (configuration not stated)	-	-	-	.	-5.2	-	-	-	-	-	-	-
COc1cccc(N2CCc3c(C)nc4ccc(Cl)cc4c32)c1	-	-	-	-	-6.2	-	-	58%	-	88%	62%	-
CC(C)C[C@H](NC(=O)[C@@H]1Cc2ccccc2CN1)C(=O)Nc1ccc(C(C)C)cc1	-	-	-	-	-5.21	-	-	-	-12.0%	68.0%	-	-
NC(=O)N/N=C/c1coc2ccc3ccccc3c2c1=O	-	-	-	-	-5	-	-62%	-	-16%	-	-	-
CCn1c(SCC(=O)Nc2ccc(C)cc2)nc2sc3c(c2c1=O)CCN(C)C3	-	-	-	-	-	-	.	.	.	.	.	.
Cc1cc(N2CCCC2)nc2ccccc12	-	-	-	-	-8.2	-	.	.	.	.	53%	-	TRPC4 sel inh 2=50%;TRPC4 spec=-30%;HEK293 MPD ctr 2-1=-6.5%;HEK293 MPD ctr-1=-410%
Cc1ccc2nc3c(c(N)c2c1)CCN3C	-	-7	-	-	-7.1	-	.	.	.	.	58%	-	TRPC4 sel inh 2=51%;TRPC4 spec=-27%;HEK293 MPD ctr 2-1=13%;HEK293 MPD ctr-1=-460%
O=C(NCc1ccc(Cl)cc1)c1cc([N+](=O)[O-])ccc1Cl	-	-	-	-	-	-	.	.	.	.	.	.
CCNC(=S)N1CCN(S(=O)(=O)c2ccc(C)c(C)c2)CC1	-	-	-	-	-5.4	-	-	-	-	-	-	.
CCOCCCNC(=S)N1CCCN(c2nc3cc(C)c(C)cc3cc2C#N)CC1	-	-	-	-	-	-	.	.	.	.	.	.
Cc1ccccc1Nc1c(-c2ccncc2)nc2ccc(Br)cn12	-	-	-	-	-7.02	-	-131.0%	-	-39.0%	93.5%	63.5%	-
Cn1c(=O)c2c(nc(SCc3cccnc3)n2Cc2ccccc2)n(C)c1=O	-	-	-	-	-	-	.	.	.	.	.	.
Cc1cc(OCC(=O)Nc2ccc(N3CCN(C)CC3)cc2)ccc1Cl	-	-6	-	-	-5.1	-	-	-	30%	52%	-	-
O=C(CSc1nnc(-c2ccc(F)cc2)c2ccccc12)NCC1CCCO1 (configuration not stated)	-	-	-	-	-	-	.	.	.	.	.	.
CCOC(=O)[C@@H]1[C@H]2COc3cc(OC)ccc3[C@@H]2N2C(=O)N(c3ccccc3)C(=O)[C@@]12C	.	.	.	-	.	.	.	.	.	.	.	.
CCN1CCN(c2ccc(S(=O)(=O)N3CCOCC3)cc2NC(=O)C(C)Oc2ccc(Cl)cc2)CC1 (configuration not stated)	-	-	-	-	-	-	.	.	.	.	.	.
CS(=O)c1ccccc1-c1nc(-c2cccc(Cl)c2)no1 (configuration not stated)	-	-	-	-	-9.8	-	.	.	.	.	-	-	TRPC4 sel inh 2=-;TRPC4 spec=-;HEK293 MPD ctr 2-1=-;HEK293 MPD ctr-1=-
Cc1ccc(OS(=O)(=O)c2c(C)nn(C)c2Cl)c(C)c1	-	-	-	-	-6.5	-	-	-	-	-	72%	-
CC(=O)/C(C(=N)N1CCN(C(c2ccccc2)c2ccccc2)CC1)=C(\C)O	-	-	-	-	-6.97	-	.	.	.	.	-	-	TRPC4 sel inh 2=-;TRPC4 spec=-;HEK293 MPD ctr 2-1=-;HEK293 MPD ctr-1=-
SMILES	TRPC4 act	TRPC4 inh	TRPC4 potent	Pemphigus Ab inh	TRPC6 inh	TRPC6 act	HEK293 MPD ctr-2	HEK293 MPD ctr 2-2	TRPC4/MOR mod	TRPC4 ctr inh 2	TRPC6 block conf	TRPC6 act confirm	others
COc1ccc(S(=O)(=O)Nc2ccccc2C(=O)NCc2cccnc2)cc1OC	-	-	-	-	-	-	.	.	.	.	.	.
Cc1c(Br)c([N+](=O)[O-])nn1C(C)C(=O)N1CCc2ccccc2C1 (configuration not stated)	-	-	-	-	-5.98	-	-	93.0%	19.0%	-	80.0%	-
CCCc1cc(-c2[nH]ncc2-c2ccc3c(c2)OCCCO3)c(O)cc1O	-	-	-	-	-8	-	.	.	.	.	63%	-	TRPC4 sel inh 2=-;TRPC4 spec=-;HEK293 MPD ctr 2-1=208%;HEK293 MPD ctr-1=-
Cc1cc(C(=O)N2CCN(c3ncccn3)CC2)sc1-c1ccccc1	-	-	-	-	-	-	.	.	.	.	.	.
O=C(CN1CCN(c2ncccn2)CC1)N1CCCC1	-	-	-	-	-5.3	-	-	-	-	-	-	-
Fc1ccc(CSc2nnc(-c3cccs3)o2)cc1	-	-	-	-	-7.43	-	.	.	.	.	-	-	TRPC4 sel inh 2=-;TRPC4 spec=-;HEK293 MPD ctr 2-1=-;HEK293 MPD ctr-1=-
